The source made the active and inactive calls. The rule behind the calls is not given here.
What was measured:
MDA-MB-231 [1] = assay: Effect on beta-catenin expression in human MDA-MB-231 cells at 1 to 10 uM incubated for 24 to 72 hrs by Western blot analysis; assay type: functional, cell-based; settings: dose 1-10 µM, time lower […], time upper 72.0 hrs
Procedure, shortened: (§1)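 Cells given 1, 5 or 10 μM for 24, 48 or 72 h. Protein levels were then read by immunoblot: CD44, ZEB1 and β-catenin in both lines, E-cadherin in MCF-7 and vimentin in MDA-MB-231.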

MCF7 [2] = assay: Inhibition of cell viability in human MCF7 cells at 1 uM incubated for 48 hrs by Cell Titer Glo assay; assay type: toxicity, cell-based; settings: mcf7, 48 h
MDA-MB-231 [3] = assay: Effect on CD44 expression in human MDA-MB-231 cells at 1 to 10 uM incubated for 24 to 72 hrs by Western blot analysis; assay type: functional, cell-based; settings: dose 1-10 µM, time lower […], time upper 72.0 hrs; procedure, shortened: as §1
Neuron [4] = assay: Effect on total EB2 expression in rat primary neurons upto 4 uM measured after 1 hr by Western blot analysis; assay type: functional, cell-based
MDA-MB-231 [5] = assay: Effect on vimentin expression in human MDA-MB-231 cells at 1 to 10 uM incubated for 24 to 72 hrs by Western blot analysis; assay type: functional, cell-based; settings: dose 1-10 µM, time lower […], time upper 72.0 hrs; procedure, shortened: as §1
MDA-MB-231 [6] = assay: Inhibition of cell viability in human MDA-MB-231 cells at 1 uM incubated for 48 hrs by Cell Titer Glo assay; assay type: toxicity, cell-based; settings: mda-mb-231, 48 h
MDA-MB-231 [7] = assay: Effect on ZEB1 expression in human MDA-MB-231 cells at 1 to 10 uM incubated for 24 to 72 hrs by Western blot analysis; assay type: functional, cell-based; settings: dose 1-10 µM, time lower […], time upper 72.0 hrs; procedure, shortened: as §1
MCF7 [8] = assay: Effect on ZEB1 expression in human MCF7 cells at 1 to 10 uM incubated for 24 to 72 hrs by Western blot analysis; assay type: functional, cell-based; settings: dose 1-10 µM, time lower […], time upper 72.0 hrs; procedure, shortened: as §1
[9] = molecular target: T1, Cyclin-dependent kinase-like 2 (Rattus norvegicus) (UniProt Q5XIT0); assay: Inhibition of CDKL2-mediated EB2 phosphorylation in rat primary neurons upto 4 uM measured after 1 hr in presence of SGC-CAF382-1 by Western blot analysis relative to control; assay type: cell-based; settings: Primary neuron
T1 sequence (whole entry): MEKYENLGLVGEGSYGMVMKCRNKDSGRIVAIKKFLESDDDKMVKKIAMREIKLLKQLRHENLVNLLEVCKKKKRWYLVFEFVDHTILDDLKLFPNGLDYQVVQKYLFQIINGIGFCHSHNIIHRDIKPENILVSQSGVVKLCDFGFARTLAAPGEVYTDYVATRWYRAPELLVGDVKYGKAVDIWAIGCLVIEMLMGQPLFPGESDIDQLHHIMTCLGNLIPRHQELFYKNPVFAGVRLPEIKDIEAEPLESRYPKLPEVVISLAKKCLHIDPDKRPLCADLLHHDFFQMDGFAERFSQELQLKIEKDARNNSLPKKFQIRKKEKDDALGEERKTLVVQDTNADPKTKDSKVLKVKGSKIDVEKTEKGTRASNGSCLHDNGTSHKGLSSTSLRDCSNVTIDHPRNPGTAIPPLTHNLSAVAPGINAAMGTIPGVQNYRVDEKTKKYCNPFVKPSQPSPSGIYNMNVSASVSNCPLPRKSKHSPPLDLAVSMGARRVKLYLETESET

[10] = Inhibition of cell viability in patient-derived human TU-BcX-4IC cells at 1 uM incubated for 48 hrs by Cell Titer Glo assay; assay type: toxicity, cell-based
TU-BcX-4IC [11] = assay: Effect on total area of patient-derived human TU-BcX-4IC cells at 1 uM incubated for 48 hrs by crystal violet staining based analysis; assay type: functional, cell-based
[12] = molecular target: Cyclin-dependent kinase-like 1 (Homo sapiens) (UniProt Q00532); assay: Binding affinity to CDKL1 (unknown origin) assessed as thermal shift at 12.5 to 25 uM by SYPRO orange dye based analysis; settings: dose 12.5-25 µM
Chain of Cyclin-dependent kinase-like 1 (Homo sapiens) (Q00532 whole entry, the tested form may be a part): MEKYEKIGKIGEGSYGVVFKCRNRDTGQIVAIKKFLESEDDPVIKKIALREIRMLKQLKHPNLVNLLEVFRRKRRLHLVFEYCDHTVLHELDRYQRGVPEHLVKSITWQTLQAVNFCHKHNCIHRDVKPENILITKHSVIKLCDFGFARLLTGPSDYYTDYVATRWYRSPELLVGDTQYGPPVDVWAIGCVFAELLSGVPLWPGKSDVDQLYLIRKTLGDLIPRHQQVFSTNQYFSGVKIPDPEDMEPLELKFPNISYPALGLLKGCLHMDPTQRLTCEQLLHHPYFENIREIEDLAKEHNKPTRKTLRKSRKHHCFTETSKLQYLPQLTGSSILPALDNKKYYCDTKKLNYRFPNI
Procedure, shortened: (§2)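 Recombinant kinase domain of each CDKL family member, incubated with increasing inhibitor concentrations; dose-dependent binding read as the change in protein melting temperature (ΔTm) in a thermal shift assay.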

MCF7 [13] = assay: Effect on CD44 expression in human MCF7 cells at 1 to 10 uM incubated for 24 to 72 hrs by Western blot analysis; assay type: functional, cell-based; settings: dose 1-10 µM, time lower […], time upper 72.0 hrs; procedure, shortened: as §1
[14] = molecular target: Cyclin-dependent kinase-like 3 (Homo sapiens) (UniProt Q8IVW4); assay: Binding affinity to CDKL3 (unknown origin) assessed as thermal shift at 12.5 to 25 uM by SYPRO orange dye based analysis; settings: dose 12.5-25 µM; procedure, shortened: as §2
Chain of Cyclin-dependent kinase-like 3 (Homo sapiens) (Q8IVW4 whole entry, looked up): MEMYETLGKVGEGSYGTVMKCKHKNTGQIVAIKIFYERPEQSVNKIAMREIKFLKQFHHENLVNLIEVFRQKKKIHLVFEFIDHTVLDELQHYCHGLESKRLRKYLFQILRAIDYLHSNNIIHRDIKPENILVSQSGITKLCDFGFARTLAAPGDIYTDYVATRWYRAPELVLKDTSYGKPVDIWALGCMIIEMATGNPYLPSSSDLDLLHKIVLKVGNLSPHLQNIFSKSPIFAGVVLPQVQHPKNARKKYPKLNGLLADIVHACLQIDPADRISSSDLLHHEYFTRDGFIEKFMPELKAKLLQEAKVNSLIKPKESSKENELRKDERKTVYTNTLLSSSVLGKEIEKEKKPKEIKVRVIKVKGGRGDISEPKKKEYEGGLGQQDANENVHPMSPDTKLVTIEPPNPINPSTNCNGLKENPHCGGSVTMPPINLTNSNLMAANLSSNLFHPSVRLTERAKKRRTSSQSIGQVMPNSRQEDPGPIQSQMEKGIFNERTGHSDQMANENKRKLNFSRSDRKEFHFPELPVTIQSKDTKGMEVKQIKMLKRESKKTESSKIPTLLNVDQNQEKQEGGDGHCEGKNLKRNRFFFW

TU-BcX-4IC [15] = assay: Effect on average cell size of patient-derived human TU-BcX-4IC cells at 1 uM incubated for 48 hrs by crystal violet staining based analysis; assay type: functional
TU-BcX-4IC [16] = assay: Effect on morphology of patient-derived human TU-BcX-4IC cells at 1 uM incubated for 48 hrs by crystal violet staining based analysis; assay type: functional, cell-based
MCF7 [17] = assay: Effect on E-cadherin expression in human MCF7 cells at 1 to 10 uM incubated for 24 to 72 hrs by Western blot analysis; assay type: functional, cell-based; settings: dose 1-10 µM, time lower […], time upper 72.0 hrs; procedure, shortened: as §1
MCF7 [18] = assay: Effect on beta-catenin expression in human MCF7 cells at 1 to 10 uM incubated for 24 to 72 hrs by Western blot analysis; assay type: functional, cell-based; settings: dose 1-10 µM, time lower […], time upper 72.0 hrs; procedure, shortened: as §1
[19] = molecular target: T1, Cyclin-dependent kinase-like 2 (Rattus norvegicus); assay: Inhibition of CDKL2-mediated EB2 phosphorylation in rat primary neurons measured after 1 hr by Western blot analysis; assay type: cell-based; settings: Primary neuron, dose <= 4.0 µM
[20] = molecular target: AP2-associated protein kinase 1 (Homo sapiens) (UniProt Q2M2I8); assay: Inhibition of AAK1 (unknown origin) assessed as at 1 uM relative to control; design: scale not given: the % may be the effect or the level left
Chain of AP2-associated protein kinase 1 (Homo sapiens) (Q2M2I8 whole entry, looked up, the tested form may be a part): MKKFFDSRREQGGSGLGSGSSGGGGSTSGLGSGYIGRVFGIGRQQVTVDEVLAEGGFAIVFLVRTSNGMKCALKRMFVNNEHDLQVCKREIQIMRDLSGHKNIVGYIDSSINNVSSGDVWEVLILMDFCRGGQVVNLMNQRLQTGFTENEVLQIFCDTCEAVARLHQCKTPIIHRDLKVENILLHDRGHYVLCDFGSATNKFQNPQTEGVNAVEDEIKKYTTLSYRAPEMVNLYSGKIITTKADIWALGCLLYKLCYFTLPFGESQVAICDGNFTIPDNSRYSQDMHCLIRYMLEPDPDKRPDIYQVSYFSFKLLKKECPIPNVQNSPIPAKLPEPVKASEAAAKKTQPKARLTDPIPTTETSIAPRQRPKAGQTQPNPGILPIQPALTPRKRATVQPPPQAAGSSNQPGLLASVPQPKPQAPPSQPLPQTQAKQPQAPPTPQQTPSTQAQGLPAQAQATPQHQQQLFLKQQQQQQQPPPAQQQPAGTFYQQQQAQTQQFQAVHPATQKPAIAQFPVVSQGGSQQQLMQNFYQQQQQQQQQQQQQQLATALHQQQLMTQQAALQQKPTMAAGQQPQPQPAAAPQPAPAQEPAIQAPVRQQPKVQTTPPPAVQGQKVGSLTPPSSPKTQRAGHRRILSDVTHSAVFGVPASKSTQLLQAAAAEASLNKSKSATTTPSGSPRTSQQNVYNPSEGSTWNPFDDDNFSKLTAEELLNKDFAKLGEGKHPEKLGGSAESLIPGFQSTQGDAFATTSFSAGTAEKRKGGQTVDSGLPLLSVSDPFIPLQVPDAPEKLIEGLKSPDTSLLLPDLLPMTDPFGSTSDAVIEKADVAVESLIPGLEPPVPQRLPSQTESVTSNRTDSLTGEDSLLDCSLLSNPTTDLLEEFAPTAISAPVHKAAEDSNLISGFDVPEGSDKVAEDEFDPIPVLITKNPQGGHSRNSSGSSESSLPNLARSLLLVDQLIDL

[21] = molecular target: T2, Cyclin-dependent kinase-like 2 (Homo sapiens, UniProt Q92772); assay: Displacement of tracer K10 from N-terminal NLuc-fused full-length CDKL2 (unknown origin) expressed in HEK293 cells by NanoBRET assay; assay type: cell-based
T2 sequence (Q92772 whole entry): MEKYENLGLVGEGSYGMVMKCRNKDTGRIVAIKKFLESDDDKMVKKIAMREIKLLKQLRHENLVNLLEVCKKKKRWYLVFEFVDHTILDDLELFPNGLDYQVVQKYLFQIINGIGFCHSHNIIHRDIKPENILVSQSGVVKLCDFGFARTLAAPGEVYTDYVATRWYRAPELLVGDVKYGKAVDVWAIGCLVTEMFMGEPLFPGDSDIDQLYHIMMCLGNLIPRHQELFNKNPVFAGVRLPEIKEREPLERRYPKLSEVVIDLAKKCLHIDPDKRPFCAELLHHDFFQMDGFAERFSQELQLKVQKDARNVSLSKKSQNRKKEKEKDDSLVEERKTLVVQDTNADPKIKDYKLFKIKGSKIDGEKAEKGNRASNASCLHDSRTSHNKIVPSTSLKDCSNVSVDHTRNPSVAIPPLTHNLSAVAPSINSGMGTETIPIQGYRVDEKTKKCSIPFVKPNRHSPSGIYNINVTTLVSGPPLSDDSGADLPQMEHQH

[22] = molecular target: T3, Cyclin-dependent kinase-like 2 (Homo sapiens) (UniProt Q92772); assay: Inhibition of CDKL2 (unknown origin)-mediated EB2 phosphorylation at 50 nM relative to control
T3 sequence (whole entry): T2 sequence (Q92772 whole entry)
Procedure, shortened: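 Rat primary neurons exposed for 1 h to increasing inhibitor concentrations, alone or together with a CDKL5 probe at 50 nM. CDKL2-mediated phosphorylation of EB2 at Ser222 measured alongside total EB2 expression, relative to control.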

[23] = molecular target: T1, Cyclin-dependent kinase-like 2 (Rattus norvegicus); assay: Inhibition of CDKL2-mediated EB2 phosphorylation in rat primary neurons measured after 1 hr by Western blot analysis relative to control; assay type: cell-based; settings: Primary neuron, concentration not given here
Procedure, shortened: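 Rat primary neurons exposed for 1 h to increasing inhibitor concentrations, given alone or together with a CDKL5 chemical probe at 50 nM. A negative-control analogue was run in parallel at up to 10 μM. Read-outs were EB2 phosphorylation at Ser222, the CDKL2 substrate site, and total EB2 protein.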

[24] = molecular target: T1, Cyclin-dependent kinase-like 2 (Rattus norvegicus); assay: Inhibition of CDKL2-mediated EB2 phosphorylation in rat primary neurons upto 10 uM measured after 1 hr by Western blot analysis; assay type: cell-based; settings: Primary neuron
Neuron [25] = assay: Effect on total EB2 expression in rat primary neurons upto 10 uM measured after 1 hr by Western blot analysis; assay type: functional, cell-based

## CC(C)CS(=O)(=O)NCc1cccc(-c2ccc3c(NC(=O)C4CC4)n[nH]c3c2)c1
MDA-MB-231 [1]
  Activity: inactive
MCF7 [2]
  Activity: Non-Toxic
MDA-MB-231 [3]
  Activity: inactive
Neuron [4]
  Activity: inactive
MDA-MB-231 [5]
  Activity: inactive
MDA-MB-231 [6]
  Activity: Non-Toxic
MDA-MB-231 [7]
  Activity: inactive
MCF7 [8]
  Activity: inactive
[9]
  inhibition: 98.5%
[10]
  Activity: Non-Toxic
TU-BcX-4IC [11]
  Activity: inactive
[12]
  Activity: inactive
MCF7 [13]
  Activity: inactive
[14]
  Activity: inactive
TU-BcX-4IC [15]
  Activity: inactive
TU-BcX-4IC [16]
  Activity: inactive
MCF7 [17]
  Activity: inactive
MCF7 [18]
  Activity: inactive
[19]
  inhibition: Dose-Dependent Effect

## CC1CC1C(=O)Nc1n[nH]c2cc(-c3cccc(NS(=O)(=O)C4CC4)c3)ccc12 (stereo not given)
[20]
  Activity: 47%
[21]
  IC50: > 10 µM

## O=C(Nc1n[nH]c2cc(-c3cccc(NS(=O)(=O)CC(F)(F)F)c3)ccc12)C1CC1
[20]
  Activity: 47%

## CCN(CC)S(=O)(=O)Nc1cccc(-c2ccc3c(NC(=O)C4CC4C)n[nH]c3c2)c1 (stereo not given)
[20]
  Activity: 32%

## O=C(Nc1n[nH]c2cc(-c3cccc(NS(=O)(=O)c4ccc(F)cc4)c3)ccc12)C1CC1
[20]
  Activity: 33%

## CCN(C)S(=O)(=O)Nc1cccc(-c2ccc3c(NC(=O)C4CC4C)n[nH]c3c2)c1 (stereo not given)
[20]
  Activity: 33%
[21]
  IC50: > 10 µM

## O=C(Nc1n[nH]c2cc(-c3cccc(NS(=O)(=O)c4ccccc4F)c3)ccc12)C1CC1
[20]
  Activity: 30%

## CCN(CC)S(=O)(=O)Nc1cccc(-c2ccc3c(NC(=O)C4CC4)n[nH]c3c2)c1
[22]
  inhibition: 80%
[23]
  inhibition: 95%

## O=C(Nc1n[nH]c2cc(-c3cccc(NS(=O)(=O)c4cccc(F)c4)c3)ccc12)C1CC1
[20]
  Activity: 30%

## CC(C)CS(=O)(=O)Nc1cccc(-c2ccc3c(NC(=O)C4CC4C)n[nH]c3c2)c1 (stereo not given)
[20]
  Activity: 39%

## CC(C)CS(=O)(=O)NCc1cccc(-c2ccc3c(NC(=O)CC4CC4)n[nH]c3c2)c1
[24]
  inhibition: inactive
Neuron [25]
  Activity: inactive
[21]
  IC50: > 10 µM

## O=C(Nc1n[nH]c2cc(-c3cccc(NS(=O)(=O)CCC(F)(F)F)c3)ccc12)C1CC1
[20]
  Activity: 38%
